Measured values: article PMC9253162 (Bioactive Materials, 2022)

Tests used:
E. coli (ATCC-25922) = assay: MIC, turbidity-based broth dilution assay; type: cell-based, Escherichia coli; conditions: 2–7 × 10^5 CFU/mL, 37 °C, 190 rpm, 16 h
How it was run: (§1)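 Turbidity-based broth dilution at 2–7 × 10^5 CFU/mL, shaken at 190 rpm and 37 °C for 16 h, with Polymyxin-B as positive control. For the selectivity index (HC50/MIC), hemolysis was measured on mouse red blood cells. Triton X-100 set 100% lysis, and RBCs in PBS gave the background that was subtracted. HC50 was taken as the concentration causing 50% hemolysis.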

[1] = tested on: P. aeruginosa (ATCC-27853); assay: MIC, turbidity-based broth dilution assay; type: cell-based, Pseudomonas aeruginosa; conditions: 2–7 × 10^5 CFU/mL, 37 °C, 190 rpm, 16 h
How it was run: as §1

Substance: Polymyxin-B
- Minimum Inhibitory Concentration E. coli (E. coli (ATCC-25922)): <0.5 µg/mL
- Minimum Inhibitory Concentration P. aeruginosa [1]: 1.0 µg/mL
